# Results collected from several papers.
# Each line is one published result; the experiments were not run side by side.
SMILES,assay,test system,conditions,measurement,result
C[C@@H](C(=O)N1Cc2c(-c3ccc(C(=O)N4CCCc5ccccc54)cc3)cnn2C[C@@H]1C)c1ccccc1,HPLC,,pH 7.4,chromatographic logD,4.8
CN(C)C(=O)c1ccc(-c2c(-c3ccccn3)nc3n2CCC3)cc1,metabolic stability,"rat, hepatocytes",,hepatocyte CLint,< 1 µL/min/10⁶ cells
CC1=C(C(=O)OCc2ccccc2)C(=O)/C(=C\c2cc(C)n(-c3ccccc3C(F)(F)F)c2C)N1,HPLC,,pH 7.4,chromatographic logD,4
COc1cccc(-c2nc3ccccn3c2Nc2ccc(F)cc2)n1,metabolic stability,"rat, hepatocytes",,hepatocyte CLint,> 300 µL/min/10⁶ cells
COc1cc(C(=O)NC2CCN(C)CC2)c(F)cc1Nc1ncc(C(F)(F)F)c(Oc2cccc3c2C(=O)N(C)C3)n1,,"human, plasma","oral, 100 mg, multiple doses, once daily, patients",CL/F,10.4 L/h
Fc1cccc(Nc2nc(-c3ccccn3)nc3ccccc23)c1,metabolic stability,"human, liver microsomes",,microsomal CLint,81 µL/min/mg
C[C@@H](C(=O)NC1Cc2ccccc2C1)c1ccccc1,metabolic stability,"rat, liver microsomes",1 µM,microsomal CLint,> 200 µL/min/mg
CC(C)(C)[Si](C)(C)OCCCN(c1ccc(F)cc1)c1c(-c2ccccn2)nc2ccccn12,metabolic stability,"rat, hepatocytes",,hepatocyte CLint,42 µL/min/10⁶ cells
CS(=O)(=O)CCC#N,,"human, plasma","oral, 100 mg, single dose, fasted",CL/F,0.3 mL/min/kg
O=C1C2N=CN3C(NCc4c(F)ccc5c4CCO5)=NC=C(c4cnc(C(F)(F)F)cc4CN1CC(F)F)C23 (centres unmarked),metabolic stability,"rat, liver microsomes","100 µM, 30 min",scaled CLint,20 mL/min/kg
Cc1ccc(C(=O)N(CCCN)[C@@H](c2oc3cc(Cl)ccc3c(=O)c2Cc2ccccc2)C(C)C)cc1,,"human, plasma","intravenous, 8 mg/m², single dose, patients, infusion",clearance,23.1 mL/min
Fc1ccc(Nc2c(-c3ncccc3F)nc3ccccn23)cc1,metabolic stability,"rat, hepatocytes",,hepatocyte CLint,100 µL/min/10⁶ cells
c1ccc(-c2nc(N3CCC(c4ccccn4)C3)c3ccccc3n2)cc1 (centres unmarked),metabolic stability,"human, liver microsomes",,microsomal CLint,182 µL/min/mg
c1cnc2ccc(Nc3nc(NC4CC4)c4nc[nH]c4n3)cc2c1,,"human, plasma","oral, 800 mg/m², patients",CL/F,76.6 L/h
COc1ccc2nc(-c3ccccn3)c(N(C)c3ccc(F)cc3)n2c1,metabolic stability,"rat, hepatocytes",,hepatocyte CLint,> 300 µL/min/10⁶ cells
c1ccc(-c2nc(NCCn3ccnc3)c3ccccc3n2)nc1,metabolic stability,"human, liver microsomes",,microsomal CLint,36 µL/min/mg
Fc1ccc(Nc2c(-c3cc(Cl)ccn3)nc3ccccn23)cc1,metabolic stability,"rat, hepatocytes",,hepatocyte CLint,> 300 µL/min/10⁶ cells
CCNCCCNC/C=C\CNCCCNCC,,"human, plasma","intravenous, 200 mg, patients, infusion",clearance,3140 mL/min
Cc1c(C(=O)NN2CCCCC2)nc(-c2ccc(Cl)cc2Cl)n1-c1ccc(OCc2ccccc2)cc1,shake flask,aqueous buffer,pH 7.4,logD,> 5.3
COc1ccccc1-c1nc(N2CCC(c3ccccn3)C2)c2ccccc2n1 (centres unmarked),metabolic stability,"human, liver microsomes",,microsomal CLint,69 µL/min/mg
OC[C@H]1O[C@@H](c2ccc(Cl)c(Cc3ccc(O[C@H]4CCOC4)cc3)c2)[C@H](O)[C@@H](O)[C@@H]1O,,"human, urine","oral, 2.5 mg, single dose",renal clearance,29.1 mL/min
c1ccc(-c2nc(N3CCN(c4ccccn4)CC3)c3ccccc3n2)nc1,metabolic stability,"human, liver microsomes",,microsomal CLint,79 µL/min/mg
COc1cc(OC)cc(-c2c(-c3ccccn3)nc3n2CCC3)c1,metabolic stability,"rat, hepatocytes",,hepatocyte CLint,> 300 µL/min/10⁶ cells
c1ccc(-c2nc(N3CCCCCC3)c3ccccc3n2)nc1,metabolic stability,"human, liver microsomes",,microsomal CLint,190 µL/min/mg
CC(C)CCN(c1ccc(F)cc1)c1c(-c2ccccn2)nc2ccccn12,metabolic stability,"rat, hepatocytes",,hepatocyte CLint,> 300 µL/min/10⁶ cells
c1ccc(-c2nc(N3CCCC3c3ccccn3)c3ccccc3n2)nc1 (centres unmarked),metabolic stability,"human, liver microsomes",,microsomal CLint,62 µL/min/mg
CCOC(=O)C1=C(C)N/C(=C/c2ccn(-c3ccc(C(F)(F)F)cc3)c2)C1=O,HPLC,,pH 7.4,chromatographic logD,3.4
c1ccc(-c2nc(NCc3ccco3)c3ccccc3n2)nc1,metabolic stability,"human, liver microsomes",,microsomal CLint,71 µL/min/mg
OC[C@H]1O[C@@H](c2ccc(Cl)c(Cc3ccc(O[C@H]4CCOC4)cc3)c2)[C@H](O)[C@@H](O)[C@@H]1O,,"human, plasma","oral, multiple doses, steady state",CL/F,8.99 L/h
